Screening data (PubChem BioAssay)
SR-BI HDL uptake = inhibitors of SR-BI mediated HDL lipid uptake, primary screen, ldlA[mSR-BI] cells, fluorescence, single point. hit rate 0.96% among 320,000. ldlA[mSR-BI] CHO cells, DiI-HDL uptake fluorescence, 3 h. inhibition, % at 12.5 µM. AID 488896, 2010;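 active = mean replicate inhibition of at least 70% and a set share of replicates each scoring 70 or more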;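 also: 0% = median of neutral control wells and 100% = median of positive control wells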
Target sequence (Q61009 whole entry, looked up): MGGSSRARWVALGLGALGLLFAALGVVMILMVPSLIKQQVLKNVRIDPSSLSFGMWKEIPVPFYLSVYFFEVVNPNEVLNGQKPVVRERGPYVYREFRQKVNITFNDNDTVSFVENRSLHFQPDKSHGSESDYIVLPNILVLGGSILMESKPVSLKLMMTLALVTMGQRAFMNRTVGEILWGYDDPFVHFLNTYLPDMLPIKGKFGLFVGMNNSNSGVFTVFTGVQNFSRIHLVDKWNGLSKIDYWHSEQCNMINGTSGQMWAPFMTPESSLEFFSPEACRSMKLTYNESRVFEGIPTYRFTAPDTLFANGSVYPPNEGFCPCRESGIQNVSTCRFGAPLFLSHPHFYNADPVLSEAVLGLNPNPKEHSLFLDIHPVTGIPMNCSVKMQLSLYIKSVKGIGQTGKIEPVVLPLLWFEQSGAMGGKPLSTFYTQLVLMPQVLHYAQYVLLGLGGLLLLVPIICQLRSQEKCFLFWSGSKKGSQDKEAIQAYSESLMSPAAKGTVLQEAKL
XiGFP reactiv = activators of inactive X chromosome reactivation, primary screen, imaging, XiGFP fibroblasts, GFP high-content imaging, set 2. XiGFP mouse fibroblasts, % GFP-positive cells imaging, 3 d; cells co-treated with 5-aza-dC sensitizer; scaled so ellipticine positive control = 100%. activation, % at 7.58 µM. hit rate 0.055% among 360,000. AID 743238, 2013;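 active = mean normalized replicate activation at least 10% and every replicate at or above 10%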;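 also: 0% = median of on-plate neutral control wells and 100% = ellipticine 6 µM median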
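assay system = SV40-immortalized XiGFP fibroblast cells, line 68-5-11 | buffer or medium = DMEM plus 5-aza-dC sensitizer | doses = single-point pinned compound dosing | times = 3-day compound exposure, then 15 min fixation at room temperature | benchmarks = positive control ellipticine, 6 µM final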
dFosB activator = activators of delta FosB homodimer, primary screen, biochemical, fluorescence polarization, TAMRA-CDK5 oligo, single point | Protein FosB (Mus musculus), P13346 | AID 493131, 2011 | hit rate 0.99% among 340,000 | purified delta FosB; percent of positive-control signal above neutral wells | activation, % at 25 µM;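 active = mean activation above about 17%, with every replicate also reaching it, limit read from the data, passing the limit was not always enough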
SR-BI uptake up = activators of SR-BI mediated DiI-HDL uptake, primary screen, ldlA[mSR-BI] CHO cells, DiI fluorescence. 3 h; 100 = double the neutral-control signal. activation, % at 12.5 µM. hit rate 0.096% among 320,000. AID 504775, 2011;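 active = mean replicate activation of at least 60% and every replicate at or above 60%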;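 also: 0% = median plate neutral-control signal and 100% = twice that signal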
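Material – SR-BI-overexpressing, LDLR-lacking CHO cells · Medium – BSA-supplemented, HEPES-buffered Ham's F12, pH 7.4 · Doses – single concentration · Times – compound with DiI-HDL co-incubation, 3 h at 37 °C · Measured by – bottom-read fluorescence, 550/595 nm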
PvdQ inh = P. aeruginosa PvdQ acylase inhibitors, primary screen, biochemical, fluorescence, plate reader and imaging, single point; PvdQ acylase [Pseudomonas aeruginosa LESB58]; purified PvdQ acylase; inhibition, % at 10 µM; hit rate 0.063% among 340,000; in the data active = inhibition above about 30%, passing the limit was not always enough;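 also: 0% = vehicle neutral wells and 100% = reference inhibitor wells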
rRNA inh HTS = reduced GFP signal of wild-type E. coli, primary screen, bacterial rRNA inhibitor project, GFP/RFP fluorescence, OD600, single point | GFP signal change (wild-type ribosome), % (no concentration beside the values) | hit rate 1.6% among 350,000 | E. coli WT GFP vs humanized-ribosome RFP mutants, 24 h; stronger effect = lower value; DMSO median 0, no signal -100 | AID 720706, 2013;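 active = significant combined selectivity score with lowered wild-type GFP, culture density cut under 30%, mutant RFP and density less affected; inactive = any of these conditions unmet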
* hit, by the source's call; i = inactive; . = no result shown. A selection: hits, their analogues and other compounds. The true share with any hit is near 2.6%.

SMILES | SR-BI HDL uptake | XiGFP reactiv | dFosB activator | SR-BI uptake up | PvdQ inh | rRNA inh HTS
O=C(NCc1ccccc1)c1ccc([N+](=O)[O-])cc1 | . | 0.4 | . | . | . | -5.6
CN(C)CCNC(=O)c1cccc2nc3cccc(F)c3nc12 | -13.9 | -0.1 | 33.5* | 13.9 | 14.5 | 4.8
O=C(NNC(=O)c1ccccc1O)c1ccc(Cl)c(S(=O)(=O)N2CCCCC2)c1 | 102.9* | 0.1 | -6.7 | -102.9 | 3.9 | -10.0
COc1cccc(-c2ccc(SCC(=O)c3ccccc3)nn2)c1 | 9.3 | 0.0 | -27.8 | -9.3 | -11.7 | -26.9*
O=C(CCS(=O)(=O)c1ccccc1)Nc1ccc(S(=O)(=O)Nc2ncccn2)cc1 | . | 0.0 | 0.6 | . | 5.2 | 9.1
CC(=O)Nc1ccc(NS(=O)(=O)c2cc([N+](=O)[O-])ccc2C)cc1 | 0.9 | 0.0 | -8.3 | -0.9 | -4.6 | 8.0
COc1ccc(-c2csc(Nc3ccccc3)n2)cc1 | 73.4* | 0.1 | -9.9 | -73.4 | -1.6 | 0.7
CCOC(=O)c1c(C)[nH]c(C(=O)COC(=O)c2ccc(F)c(S(=O)(=O)N3CCOCC3)c2)c1C | 73.6* | . | 9.2 | -73.6 | 0.4 | .
CCC(=O)Nc1ccc2c(c1)OC[C@@H](C)N(C(=O)c1ccccn1)C[C@@H](C)[C@@H](OC)CN(C)C2=O | . | 0.3 | . | . | . | 0.6
Clc1cccc(CNc2ccn3nc(-c4cccc(OCc5ccccc5)c4)cc3n2)c1 | . | 0.2 | . | . | . | 9.5
CCOC(=O)c1ccc(NC(=O)c2cccc(S(=O)(=O)N3CCOCC3)c2)cc1 | 83.1* | . | 9.9 | -83.1 | -6.8 | .
C[C@H](NC(=O)[C@@H]1CCC(=O)N1Cc1ccco1)c1ccccc1 | -4.3 | 0.4 | 1.0 | 4.3 | -19.1 | 14.9
COc1ccc(NC(=O)CN(C)S(=O)(=O)c2cccs2)cc1 | . | . | -2.1 | . | -2.5 | .
O=C(c1ccccc1F)N1CC[C@H]2[C@H](CO)Nc3ccc(-c4ccccc4)cc3[C@H]21 | . | 0.0 | . | . | . | -7.2
CCCn1nc(NS(=O)(=O)c2ccccc2[N+](=O)[O-])c2cc3ccccc3nc21 | -54.7 | 0.0 | -1.5 | 54.7 | -6.7 | -20.9*
COc1cc(NC(=O)c2cc(S(=O)(=O)N3CCc4ccccc43)cn2C)cc(OC)c1OC | 23.6 | 0.0 | 3.6 | -23.6 | 1.3 | 5.9
Cc1ccc(-c2nc3cc(N)ccc3o2)cc1 | -6.3 | . | 2.8 | 6.3 | -5.9 | .
CCn1c(-c2ccc3[nH]c(C)c(C)c3c2)n[nH]c1=S | 18.5 | . | -8.9 | -18.5 | -10.0 | -12.5
COc1ccc(-c2nnn(CC(=O)N(c3cccc(O)c3)C(C)C(=O)NC3CCCC3)n2)cc1OC (configuration not stated) | 15.8 | 0.0 | -8.9 | -15.8 | 1.6 | -19.1
CC(C)Oc1cccc(C(=O)NC(=S)Nc2ccccc2)c1 | -28.2 | 0.0 | 3.3 | 28.2 | -2.5 | .
COc1cccc(-c2ccc3c(c2)C2CC3CCN2C(=O)c2ccc(Cl)cc2)c1 (configuration not stated) | 11.2 | . | -3.4 | -11.2 | -16.0 | 5.4
C[C@@H]1CN([C@@H](C)CO)C(=O)c2cccc(NC(=O)Nc3ccc(F)cc3)c2O[C@H]1CN(C)Cc1ccc2c(c1)OCO2 | . | -1.0 | . | . | . | -9.0
Cc1ccc(Cn2ccsc2=NC(=O)COC(=O)c2ccc(O)cc2O)cc1 | 13.0 | 0.1 | -8.5 | -13.0 | 17.4 | -25.5*
COc1ccc(NC(=O)Nc2ccc3c(c2)C(=O)N([C@H](C)CO)C[C@@H](C)[C@@H](CN(C)Cc2ccc(Cl)c(Cl)c2)O3)cc1 | . | -1.4 | . | . | . | -3.7
O=C(NCc1nc2ccccc2[nH]1)C1=C[C@@H](C2CC2)C[C@@H](OCc2ccc(CO)cc2)O1 | -2.6 | 0.0 | 4.5 | 2.6 | 16.1 | -26.8*
SMILES | SR-BI HDL uptake | XiGFP reactiv | dFosB activator | SR-BI uptake up | PvdQ inh | rRNA inh HTS
COc1ccc(Cc2nc3ccc(C(=O)NCc4cc(C)no4)cc3o2)cc1OC | -6.3 | 0.0 | -6.7 | 6.3 | -9.6 | 7.2
Cc1cc(/C=N/n2c(COc3ccccc3)nc3ccccc3c2=O)c(O)c([N+](=O)[O-])c1 | 129.8* | 0.6 | -3.0 | -129.9 | 4.4 | .
C[C@@H]1CN([C@H](C)CO)C(=O)c2cc(C3=CCCCC3)cnc2O[C@@H]1CN(C)Cc1cccnc1 | . | 0.9 | . | . | . | -0.1
Oc1ccccc1N=Cc1c(O)ccc2ccccc12 | 80.4* | 0.1 | -19.2 | -80.4 | -11.9 | -8.8
O=C(NC(=S)Nc1nc2c(s1)CCCC2)c1ccc(C(=O)c2ccccc2)cc1 | 76.4* | 0.6 | 0.6 | -76.4 | 18.8 | .
Cc1cc(C2N=C(N)Nc3nc4ccccc4n32)c(C)n1-c1ccccc1Cl (configuration not stated) | -2.5 | . | 75.6* | 2.5 | -5.3 | .
Cc1ccc2nc(-c3ccc(NC(=O)c4ccco4)cc3)[nH]c2c1 | 49.6 | . | 42.8* | -49.6 | 9.0 | -56.5
COc1ccc(NC(=S)Nc2ncccc2C)c(OC)c1 | 17.0 | . | -0.7 | -17.0 | 2.5 | -31.4*
Cc1ccnn1CC(=O)N/N=C/c1c[nH]c2ccccc12 | 3.7 | 0.3 | -2.6 | -3.7 | -16.6 | -39.0*
Cc1ccc(-c2nc(N3CCN(C)CC3)c3ccccc3n2)cc1 | 30.8 | 0.1 | -23.6 | -30.8 | 2.7 | -26.6*
COc1cccc(OC)c1C(=O)Nc1cc(Cl)ccc1N1CCOCC1 | 29.4 | . | -1.1 | -29.4 | -2.6 | .
c1ccc(CNc2nc(-c3ccccc3)nc3ccccc23)cc1 | 12.7 | 0.2 | -0.2 | -12.7 | -20.9 | -54.7
N#CC(C#N)=C1c2cc(S(=O)(=O)NCCO)ccc2-c2ccc(S(=O)(=O)NCCO)cc21 | -197.2 | -0.2 | -1.0 | 197.2* | -6.8 | 8.4
C[n+]1c(/C=C/c2ccc(O)cc2)ccc2ccccc21 | 15.1 | 0.0 | 7.8 | -15.1 | -2.2 | -10.7
O=C(NCc1ccccc1Cl)C1CCN(S(=O)(=O)c2ccc(N3CCCC3=O)cc2)CC1 | 113.8* | 0.2 | -6.3 | . | 0.4 | 0.0
Cn1c(=O)n(CCc2ccccc2)c(=O)c2c1nc1n2CCCN1CCc1ccccc1 | i | . | -7.6 | 505.8* | 5.0 | .
CCOC(=O)c1cc2c(s1)-c1c(C)cccc1OC2 | 33.7 | 0.1 | -4.5 | -33.7 | 68.2* | 5.1
Cc1ccc(CNC(=O)C2CCN(S(=O)(=O)c3cccc4nonc34)CC2)cc1 | -5.4 | 0.2 | 20.9* | 5.4 | -27.4 | 10.9
COc1cccc(-n2c(SCC(=O)NCC3CCCO3)nc3c([nH]c4ccccc43)c2=O)c1 (configuration not stated) | -5.4 | 0.0 | -7.3 | . | -4.2 | -24.2*
COc1ccc(OC)c(/C=C/C(=O)c2ccc3c(c2)OCCO3)c1 | -11.2 | 0.1 | 1.5 | 11.2 | -7.8 | -24.7*
CSc1ccccc1NC(=O)c1cc(-c2cccnc2)nc2ccc(Br)cc12 | 55.3 | -0.1 | 27.2* | -55.3 | -8.6 | 8.2
